PGC1a Ac signal = compounds raising PGC1a acetylation signal, primary screen, PGC1a modulator project, cell-based, U2OS, AlphaScreen, signal-increasing mode; activation, % at 15.6 µM; 350,000 tested, 0.21% active; overnight;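 active = every replicate reaching activation of at least 50%, whatever the mean replicate activation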;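 also: hits raise the AlphaScreen acetylation signal above neutral controls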
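System: Flag-PGC1a/GCN5 U2OS cells | Quantity: 7000 cells/well | Times: Overnight compound treatment, 37 °C | Measured by: AlphaScreen proximity luminescence, anti-acetyl-lysine antibody | Dosing: One concentration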
Large screens that a line does not name were inactive. This is one part of a sample in which hits are shown more often than they occur.

CCOC(=O)C1CN(S(=O)(=O)c2ccc(C)cc2)c2cc(S(=O)(=O)CC)ccc2O1 (stereo not given)	PGC1a Ac signal 53.6
CCOc1ccc(NC(=O)CN2CCC(n3cnc4cc(F)ccc43)CC2)cc1	PGC1a Ac signal 67.3
CCN(CCCNC(=O)CN(C)S(=O)(=O)c1cccc2nsnc12)c1ccccc1	PGC1a Ac signal 88.6
N#CCSc1nnc(COc2ccc3ccccc3c2)o1	PGC1a Ac signal 51.8
CC(C)(C)C(=O)/C(=C\c1cccc([N+](=O)[O-])c1)n1cncn1	none
COc1ccc(CCNCc2ccc(-c3ccccc3)cc2)cc1OC	none
Nc1ccccc1-c1ccn[nH]1	none
NC1=C(Br)C(=O)c2ncccc2C1=O	none
Cc1ccccc1CS(=O)(=O)c1nnc([C@H](CC(C)C)NC(=O)OC(C)(C)C)o1	PGC1a Ac signal 74.5
OC[C@@H]1CN(Cc2ccccc2)C[C@H](n2cnc3c(NCc4ccc(F)cc4)ncnc32)O1	none
Nc1ccc2c(c1)C(=O)C(=O)c1ccccc1-2	none
COc1ccc(-c2cc(C(F)(F)F)nc(S(C)(=O)=O)n2)cc1	PGC1a Ac signal 66.3
O=S(=O)(c1ccc(Br)s1)N1CCN(Cc2ccc3c(c2)OCO3)CC1	none
C=CC[C@@H](CC(=O)N[C@@H](CO)Cc1ccccc1)C(=O)N[C@@H](COC(=O)[C@@H](CC=C)CC(=O)OC(C)(C)C)Cc1c[nH]c2ccccc12	PGC1a Ac signal 155
CCO[C@H]1OC(C(=O)Nc2ccccc2)=C[C@@H](c2csc3ccccc23)[C@@H]1CCCO	none
C/C(=N\N1CCN(c2ccccc2)CC1)c1ccccc1O	none
CC(/C=N/NC(=O)c1cc(-c2ccc(Cl)cc2)nc2ccccc12)=C\c1ccco1	none
CCc1ccc(C(=O)NNC(=O)Cn2c(=O)cnc3ccccc32)cc1	none
COc1ccc(N=C2SCC(c3ccc(C)cc3)=NN2CCO)cc1	none
Cc1nc([N+](=O)[O-])c(Br)n1Cc1ccc(Cl)c(Cl)c1	PGC1a Ac signal 90
C[C@@H]1CCCCO[C@H](CN(C)Cc2ccc(Cl)c(Cl)c2)[C@H](C)CN([C@@H](C)CO)C(=O)c2cc(NC(=O)Nc3ccc(F)cc3)ccc2O1	none
CC(C)OC(=O)CSc1nc2cccnc2n1-c1ccc(F)cc1	PGC1a Ac signal 53
Cc1cc(NS(=O)(=O)c2ccc(NC(=O)CCCOc3ccccc3)cc2)no1	PGC1a Ac signal 51.9
COc1ccc(C(=C(CC(=O)O)C(=O)OC(C)(C)C)c2cc(OC)c(OC)c(OC)c2)cc1OC	none
COc1ccccc1C(=O)Oc1cc(N)n(S(=O)(=O)c2ccc(C)cc2)n1	none
Cc1cc(N2CCN(C)CC2)nc(=S)[nH]1	none
COCCCNC(=S)Nc1cc(C)c(C)cc1C	none
COc1cccc(NC(=O)c2ccccc2-c2ccccc2C(=O)O)c1	none
CC(C(=O)OCn1nnc2ccccc2c1=O)N1C(=O)c2ccccc2C1=O (stereo not given)	none
COc1cc(C2C(C#N)=C(N)Oc3c2oc(CO)cc3=O)cc(OC)c1OC (stereo not given)	PGC1a Ac signal 102
C[C@H]1CN([C@@H](C)CO)C(=O)Cc2cc(NS(=O)(=O)c3ccc(F)cc3)ccc2O[C@@H]1CN(C)C(=O)Nc1ccc2c(c1)OCO2	none
O=C(OCn1ncc(Cl)c(Cl)c1=O)c1ccc(C(F)(F)F)cc1	PGC1a Ac signal 154
COc1ccc(C2c3c(-c4ccccc4O)n[nH]c3C(=O)N2CCc2ccc(OC)c(OC)c2)cc1 (stereo not given)	PGC1a Ac signal 63
COCCCNC(=O)c1ccc(Cn2c(=O)c3ccccc3n(Cc3ccccc3C)c2=O)cc1	none
O=S(=O)(Nc1cccc(CCc2ccccn2)c1)c1ccc2ccccc2c1	none
C[C@@H]1CN([C@H](C)CO)C(=O)c2cc(NS(=O)(=O)c3cccs3)ccc2O[C@@H]1CN(C)S(=O)(=O)c1ccc(F)cc1	none
C[C@H](CO)N1C[C@H](C)[C@@H](CN(C)Cc2cccnc2)Oc2cc(C#CC3CCCCC3)ccc2S1(=O)=O	none
COc1cccc(C(=O)/C=C/c2ccc(OCC#N)c(OC)c2)c1	PGC1a Ac signal 183
N#CC(C#N)=c1ccc2c(c1)NC1(CCCCC1)N=2	PGC1a Ac signal 162
C=CS(=O)(=O)N(Cc1ccccc1Br)[C@H](CO)Cc1ccccc1	none
CCCn1c(=O)c2ccccc2n2c(SCc3c(C(=O)OCC)oc4ccccc34)nnc12	none
Cc1cc(N2CCN(C)CC2)ccc1NC(=O)c1c2c(nc3ccccc13)CCN(Cc1ccccc1)C2	none
O=C(Nc1ccc(Nc2ccncc2)cc1)c1ccc([N+](=O)[O-])cc1	PGC1a Ac signal 69.9
CCCNC(=O)CN(C)C(=O)c1n[nH]c2ccccc12	none
O=C(CS(=O)CC(=O)Nc1cccc2c1CCCC2)Nc1ccc(F)cc1 (stereo not given)	PGC1a Ac signal 66
C[C@H]1CN([C@@H](C)CO)C(=O)c2cccc(NC(=O)c3nc4ccccc4s3)c2O[C@H]1CN(C)Cc1ccc(C(=O)Nc2ccccc2N)cc1	PGC1a Ac signal 104
C#CCN1C(=O)C(O)(CC(=O)c2ccc(OC)c(OC)c2)c2ccccc21 (stereo not given)	none
O=C(NCc1ccccc1)C1Cc2c(-c3ccc4c(c3)OCO4)ccnc2O1 (stereo not given)	PGC1a Ac signal 133
C[C@H]1CN([C@@H](C)CO)C(=O)CCCn2cc(nn2)CO[C@H]1CN(C)S(=O)(=O)c1ccc(Cl)cc1	none
Cc1c(/C=N/Nc2nc3ccccc3[nH]2)c2ccccc2n1C	PGC1a Ac signal 121
COc1cc(C=C(C(C)=O)C(C)=O)ccc1O	none
N#Cc1c(-c2cccc(Br)c2)cc(-c2ccco2)[nH]c1=O	none
Cc1ccc(CNC(=O)c2ccc(CS(=O)(=O)c3ccccc3)o2)cc1	none
Cc1cc(C)c2oc(C(=O)N(Cc3ccccc3)c3ccccn3)cc(=O)c2c1	none
CN(c1cccc(NS(=O)(=O)c2cccs2)c1)S(C)(=O)=O	none
CCOc1ccccc1OCCn1nnc2ccccc21	PGC1a Ac signal 53.2
CCOC(=O)c1ccc(NC(=O)c2nc(S(=O)(=O)Cc3ccccc3)ncc2Cl)cc1	PGC1a Ac signal 78.0
O=C(c1ccco1)N(Cc1ccc([N+](=O)[O-])cc1)c1ccc(Br)cc1	PGC1a Ac signal 58.0
Cc1ccc(OC[C@H](O)[C@H](C)NC(C)C)c2c1CCC2	none
CCC(C)NC(=O)c1ccc2c(SCC(=O)O)c3c(nc2c1)CCCC3 (stereo not given)	none
Cc1ccc(Cl)cc1N1CCN(C(=O)CSc2nnc3n2C(C)(C)Cc2ccccc2-3)CC1	PGC1a Ac signal 52
CN(CC(=O)Nc1ccc(F)c(F)c1)S(=O)(=O)c1cccc2nsnc12	PGC1a Ac signal 62.6
CCCNC(=O)c1nnsc1S(=O)(=O)c1ccc(Cl)cc1	PGC1a Ac signal 82.4
COCC(=O)N1CC(=O)N2[C@@H](CO)[C@H](c3ccc(-c4ccncc4)cc3)[C@@H]2C1	none
C[C@@H]1CCCCO[C@H](CN(C)C(=O)NC2CCCCC2)[C@@H](C)CN([C@@H](C)CO)C(=O)c2cc(NC(=O)NC3CCCCC3)ccc2O1	none
CS(=O)c1nc(-c2ccc(Br)cc2)cc(-c2ccccc2)c1C#N (stereo not given)	none
C=C1C(=O)C23CCC4C(C)(C(=O)OC)CCCC4(C)C2CCC1(O)C3 (stereo not given)	none

Screening results (PubChem)
